Data published in ChEMBL document CHEMBL2375308, “Synthesis and selected immunological properties of substituted quino[3,2-b]benzo[1,4]thiazines” (Eur J Med Chem, 2013).
Active and inactive are the calls of the source. The calls are words filed in the database; no cut-off is given here.

Assays:
PBMC [1] = assay: Antiproliferative activity against PHA-stimulated human PBMC at 10 ug/mL after 4 days by MTT assay relative to DMSO-treated control; type: functional
Outline: (§1)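 PBMC from one donor's heparinized blood, Ficoll gradient isolated, in RPMI-1640 with 10% FCS; 2 × 10⁵ cells/well. PHA added at […]; compounds from DMSO stock (10 mg/mL) diluted in medium; matching DMSO dilutions as control. Four-day culture, proliferation read by MTT colorimetry; percentage inhibition versus control.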

L1210 [2] = assay: Growth inhibition of mouse L1210 cells at 10 to 50 ug/mL after 3 days by MTT assay; type: functional, cell-based
Outline: (§2)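 Lines resuspended in culture medium: L-1210 at 1.5 × 10⁴ cells/well, SW-948 and A-431 at 2.5 × 10⁴ cells/well. Preparations added over […], cisplatin reference at the same concentrations. 3-day incubation, proliferation by MTT; mean OD of quadruplicate wells ±SE, expressed as percentage inhibition.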

PBMC [3] = assay: Inhibition of LPS-induced TNFalpha production in human PBMC at 25 ug/mL after overnight incubation relative to DMSO-treated control; type: functional
Outline: (§3)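 Single-donor venous blood diluted 10× in RPMI-1640, 1 mL aliquots, stimulated with LPS (E. coli O111:B4). Compounds added at […]; corresponding DMSO dilutions as controls. Overnight incubation, supernatants frozen at −20 °C, TNF-α measured by biological assay; percentage inhibition versus DMSO control.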

PBMC [4] = assay: Cytotoxicity against human PBMC cells at 10 ug/mL after 24 hrs by MTT assay relative to DMSO-treated control; type: cell-based
Outline: (§4)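 Ficoll-isolated PBMC ([…]) in supplemented RPMI-1640, 2 × 10⁵/well, cultured 24 h with the preparations at the indicated concentrations; compounds dissolved in DMSO (10 mg/mL stock) and diluted in medium.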

A-431 [5] = assay: Growth inhibition of human A431 cells at 10 to 50 ug/mL after 3 days by MTT assay; type: functional, cell-based; outline: as §2
A-431 [6] = assay: Growth inhibition of human A431 cells at 10 ug/mL after 3 days by MTT assay relative to control; type: functional; conditions: A-431, 72 h, read-out: GI; outline: as §2
PBMC [7] = assay: Inhibition of LPS-induced TNFalpha production in human PBMC at 5 ug/mL after overnight incubation relative to DMSO-treated control; type: functional; outline: as §3
SW948 [8] = assay: Growth inhibition of human SW948 cells at 10 ug/mL after 3 days by MTT assay relative to control; type: functional; conditions: SW948, 72 h, read-out: GI; outline: as §2
PBMC [9] = assay: Antiproliferative activity against PHA-stimulated human PBMC at 50 ug/mL after 4 days by MTT assay relative to DMSO-treated control; type: functional; outline: as §1
L1210 [10] = assay: Growth inhibition of mouse L1210 cells at 10 ug/mL after 3 days by MTT assay relative to control; type: functional; conditions: L1210, 72 h, read-out: GI; outline: as §2
SW948 [11] = assay: Growth inhibition of human SW948 cells at 5 ug/mL after 3 days by MTT assay relative to control; type: functional; conditions: SW948, 72 h, read-out: GI; outline: as §2
PBMC [12] = assay: Cytotoxicity against human PBMC cells at 50 ug/mL after 24 hrs by MTT assay relative to DMSO-treated control; type: cell-based; outline: as §4
SW948 [13] = assay: Growth inhibition of human SW948 cells at 10 to 50 ug/mL after 3 days by MTT assay; type: functional, cell-based; outline: as §2

Q: `CSc1ccc2c(c1)Sc1cc3ccccc3nc1N2CCCCNC(=O)NCCCl` was tested. Which Activity (PBMC [1]) did it give?
A: 94.8%

Q: What about the “growth inhibition (GI)” value (L1210 [2]) of the same molecule?
A: Active

Q: What about the inhibition at 25 µg/mL (PBMC [3]) of the same molecule?
A: 47.5%

Q: And the Activity (PBMC [4])?
A: 4.2%

Q: And the “growth inhibition (GI)” value (A-431 [5])?
A: Active

Q: What about the inhibition of growth at 10 µg/mL (A-431 [6]) of the same molecule?
A: 91.8%

Q: And the inhibition at 5 µg/mL (PBMC [7])?
A: 73.3%

Q: And the inhibition of growth at 10 µg/mL (SW948 [8])?
A: 91.8%

Q: What about the Activity (PBMC [9]) of the same molecule?
A: 92.7%

Q: And the inhibition of growth at 10 µg/mL (L1210 [10])?
A: 91.8%

Q: What about the inhibition of growth at 5 µg/mL (SW948 [11]) of the same molecule?
A: 96%

Q: What about the Activity (PBMC [12]) of the same molecule?
A: 95.1%

Q: And the “growth inhibition (GI)” value (SW948 [13])?
A: Active

Q: For `CC(=O)NCCCCN1c2ccc(Cl)cc2Sc2cc3ccccc3nc21`, which Activity (PBMC [1]) is on record?
A: 71.2%

Q: What about the “growth inhibition (GI)” value (L1210 [2]) of the same molecule?
A: Active

Q: What about the inhibition at 25 µg/mL (PBMC [3]) of the same molecule?
A: 53.4%

Q: What about the Activity (PBMC [4]) of the same molecule?
A: Non-toxic

Q: What about the “growth inhibition (GI)” value (A-431 [5]) of the same molecule?
A: Active

Q: What about the inhibition of growth at 10 µg/mL (A-431 [6]) of the same molecule?
A: 91.8%

Q: What about the inhibition at 5 µg/mL (PBMC [7]) of the same molecule?
A: 13.2%

Q: What about the inhibition of growth at 10 µg/mL (SW948 [8]) of the same molecule?
A: 91.8%

Q: And the Activity (PBMC [9])?
A: 92.6%

Q: What about the inhibition of growth at 10 µg/mL (L1210 [10]) of the same molecule?
A: 91.8%

Q: What about the Activity (PBMC [12]) of the same molecule?
A: Non-toxic

Q: And the “growth inhibition (GI)” value (SW948 [13])?
A: Active

Q: Which results are given for `O=C(NCCCl)NCCCN1c2ccc(Cl)cc2Sc2cc3ccccc3nc21`?
A: Activity (PBMC [1]): 98.6%; growth inhibition (GI) (L1210 [2]): Active; inhibition at 25 µg/mL (PBMC [3]): 72.1%; Activity (PBMC [4]): 15.9%; growth inhibition (GI) (A-431 [5]): Active; inhibition of growth at 10 µg/mL (A-431 [6]): 91.8%; inhibition at 5 µg/mL (PBMC [7]): 9.2%; inhibition of growth at 10 µg/mL (SW948 [8]): 91.8%; Activity (PBMC [9]): 100%; inhibition of growth at 10 µg/mL (L1210 [10]): 91.8%; inhibition of growth at 5 µg/mL (SW948 [11]): 96%; Activity (PBMC [12]): 89.5%; growth inhibition (GI) (SW948 [13]): Active

Q: What does the source list for `CSc1ccc2c(c1)Sc1cc3ccccc3nc1N2CCN1CCCCC1`?
A: Activity (PBMC [1]): 93.8%; inhibition at 25 µg/mL (PBMC [3]): 34.6%; Activity (PBMC [4]): 18%; inhibition at 5 µg/mL (PBMC [7]): 49.2%; Activity (PBMC [9]): 92%; Activity (PBMC [12]): 91.7%

Q: `CC(=O)NCCCN1c2ccc(Cl)cc2Sc2cc3ccccc3nc21` was tested. Which Activity (PBMC [1]) did it give?
A: 50.8%

Q: What about the inhibition at 25 µg/mL (PBMC [3]) of the same molecule?
A: 60.6%

Q: What about the Activity (PBMC [4]) of the same molecule?
A: Non-toxic

Q: What about the inhibition at 5 µg/mL (PBMC [7]) of the same molecule?
A: 11.4%

Q: What about the Activity (PBMC [9]) of the same molecule?
A: 58.3%

Q: What about the Activity (PBMC [12]) of the same molecule?
A: Non-toxic

Q: Which Activity (PBMC [1]) does the source give for `Cc1ccc(S(=O)(=O)NCCCCN2c3ccc(Cl)cc3Sc3cc4ccccc4nc32)cc1` here?
A: 13.2%

Q: What about the inhibition at 25 µg/mL (PBMC [3]) of the same molecule?
A: -12.7%

Q: And the Activity (PBMC [4])?
A: Non-toxic

Q: And the inhibition at 5 µg/mL (PBMC [7])?
A: 20.7%

Q: What about the Activity (PBMC [9]) of the same molecule?
A: 19.8%

Q: And the Activity (PBMC [12])?
A: Non-toxic

Q: Which Activity (PBMC [1]) does the source give for `Cc1ccc(S(=O)(=O)NCCCN2c3ccc(Cl)cc3Sc3cc4ccccc4nc32)cc1` here?
A: 12.9%

Q: What about the inhibition at 25 µg/mL (PBMC [3]) of the same molecule?
A: 20.9%

Q: And the Activity (PBMC [4])?
A: Non-toxic

Q: And the inhibition at 5 µg/mL (PBMC [7])?
A: 5.9%

Q: And the Activity (PBMC [9])?
A: 22.7%

Q: And the Activity (PBMC [12])?
A: Non-toxic

Q: What does the source list for `CCOC(=O)NCCCN1c2ccccc2Sc2cc3ccccc3nc21`?
A: Activity (PBMC [1]): 69.7%; inhibition at 25 µg/mL (PBMC [3]): 14.1%; Activity (PBMC [4]): Non-toxic; inhibition at 5 µg/mL (PBMC [7]): 7.7%; Activity (PBMC [9]): 88.4%; Activity (PBMC [12]): Non-toxic

Q: Which results are given for `Clc1ccc2c(c1)Nc1nc3ccccc3cc1S2`?
A: Activity (PBMC [1]): 16.3%; inhibition at 25 µg/mL (PBMC [3]): 19.2%; Activity (PBMC [4]): Non-toxic; inhibition at 5 µg/mL (PBMC [7]): -1.2%; Activity (PBMC [9]): 27.1%; Activity (PBMC [12]): Non-toxic

Q: Which Activity (PBMC [1]) does the source give for `CN1CCCCC1CCN1c2ccccc2Sc2cc3ccccc3nc21` (stereo unspecified) here?
A: -23.5%

Q: What about the inhibition at 25 µg/mL (PBMC [3]) of the same molecule?
A: 62.4%

Q: What about the Activity (PBMC [4]) of the same molecule?
A: Non-toxic

Q: What about the inhibition at 5 µg/mL (PBMC [7]) of the same molecule?
A: 49.1%

Q: And the Activity (PBMC [9])?
A: 39.8%

Q: And the Activity (PBMC [12])?
A: 4.5%

Q: Which results are given for `CCOC(=O)NCCCCN1c2ccc(SC)cc2Sc2cc3ccccc3nc21`?
A: Activity (PBMC [1]): 44.3%; inhibition at 25 µg/mL (PBMC [3]): 33.1%; Activity (PBMC [4]): Non-toxic; inhibition at 5 µg/mL (PBMC [7]): 50.9%; Activity (PBMC [9]): 27.8%; Activity (PBMC [12]): Non-toxic

Q: For `Cc1ccc(S(=O)(=O)NCCCN2c3ccccc3Sc3cc4ccccc4nc32)cc1`, which Activity (PBMC [1]) is on record?
A: 6.6%

Q: What about the inhibition at 25 µg/mL (PBMC [3]) of the same molecule?
A: 15.6%

Q: What about the Activity (PBMC [4]) of the same molecule?
A: Non-toxic

Q: What about the inhibition at 5 µg/mL (PBMC [7]) of the same molecule?
A: 3.8%

Q: And the Activity (PBMC [9])?
A: -0.8%

Q: What about the Activity (PBMC [12]) of the same molecule?
A: Non-toxic

Q: Which results are given for `Clc1cccc2c1Sc1cc3ccccc3nc1N2`?
A: Activity (PBMC [1]): 10.7%; inhibition at 25 µg/mL (PBMC [3]): 4.6%; Activity (PBMC [4]): Non-toxic; inhibition at 5 µg/mL (PBMC [7]): 17%; Activity (PBMC [9]): 10.8%; Activity (PBMC [12]): 13%

Q: Which Activity (PBMC [1]) does the source give for `CS(=O)(=O)NCCCCN1c2ccccc2Sc2cc3ccccc3nc21` here?
A: 42.3%

Q: What about the inhibition at 25 µg/mL (PBMC [3]) of the same molecule?
A: 42.3%

Q: What about the Activity (PBMC [4]) of the same molecule?
A: Non-toxic

Q: What about the inhibition at 5 µg/mL (PBMC [7]) of the same molecule?
A: 14%

Q: And the Activity (PBMC [9])?
A: 94.3%

Q: What about the Activity (PBMC [12]) of the same molecule?
A: Non-toxic

Q: What does the source list for `CSc1ccc2c(c1)Sc1cc3ccccc3nc1N2CCCNS(=O)(=O)c1ccc(C)cc1`?
A: Activity (PBMC [1]): -5.3%; inhibition at 25 µg/mL (PBMC [3]): 20.8%; Activity (PBMC [4]): Non-toxic; inhibition at 5 µg/mL (PBMC [7]): 72.1%; Activity (PBMC [9]): -46.4%; Activity (PBMC [12]): Non-toxic

Q: For `O=C(NCCCl)NCCCN1c2ccccc2Sc2cc3ccccc3nc21`, which Activity (PBMC [1]) is on record?
A: 11.2%

Q: What about the inhibition at 25 µg/mL (PBMC [3]) of the same molecule?
A: 5%

Q: And the Activity (PBMC [4])?
A: 8.5%

Q: And the inhibition at 5 µg/mL (PBMC [7])?
A: 14.6%

Q: What about the Activity (PBMC [9]) of the same molecule?
A: 77.9%

Q: What about the Activity (PBMC [12]) of the same molecule?
A: Non-toxic
